Reference: ChEMBL document CHEMBL2169862, “Synthesis and biological evaluation of 1α,25-dihydroxyvitamin D₃ analogues with a long side chain at C12 and short C17 side chains” (J Med Chem, 2012)
Activity calls are given as the source filed them. The rule behind the calls is not given here.

Key:
[1] = tested on: SW480-ADH; assay: Induction of human SW480-ADH cell differentiation assessed as formation of compact epithelioid islands of highly adherent cells at 10 '-8 M after 48 hrs by phase-contrast microscopy; assay type: functional, cell-based
In short: (§1)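 SW480-ADH colon cancer cells were treated for 48 h with compound or vehicle in medium with charcoal-treated FCS. Differentiation was scored as compact epithelioid islands of highly adherent cells. A representative experiment is shown.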

[2] = target: T1, Vitamin D3 receptor (Homo sapiens, UniProt P11473); assay: Agonist activity at VDR in human MCF7 cells assessed as transcription of CYP24A1 gene after 24 hrs by luciferase reporter gene assay; assay type: functional, cell-based
T1 sequence (P11473 whole entry): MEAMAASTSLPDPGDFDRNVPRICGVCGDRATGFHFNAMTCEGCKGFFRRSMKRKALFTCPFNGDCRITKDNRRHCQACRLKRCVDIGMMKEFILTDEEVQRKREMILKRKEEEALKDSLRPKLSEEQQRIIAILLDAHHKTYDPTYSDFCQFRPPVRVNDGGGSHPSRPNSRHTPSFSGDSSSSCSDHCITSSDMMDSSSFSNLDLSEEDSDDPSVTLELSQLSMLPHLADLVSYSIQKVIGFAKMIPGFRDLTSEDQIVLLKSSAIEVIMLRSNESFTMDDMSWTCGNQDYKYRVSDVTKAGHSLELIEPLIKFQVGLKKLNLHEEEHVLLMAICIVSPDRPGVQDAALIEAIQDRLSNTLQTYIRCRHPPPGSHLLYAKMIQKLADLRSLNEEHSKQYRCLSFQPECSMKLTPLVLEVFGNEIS

[3] = tested on: Mus musculus; assay: Toxicity in CD-1 mouse assessed as body weight loss at 0.3 ug/kg, ip administered every other day for 3 weeks measured on day 21; assay type: organism-based; conditions: in vivo, 0.0003 mg/kg, 504 h
In short: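 Female CD-1 mice, 6–8 weeks, six per group. Dosed ip in sesame oil every other day for three weeks; vehicle controls. Body weight recorded every other day.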

[4] = tested on: SW480-ADH; assay: Effect on cellular PIP4K2B mRNA level in human SW480-ADH cells at 10 '-9 to 10 '-7 M after 48 hrs by RT-PCR analysis; assay type: functional, cell-based
In short: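 SW480-ADH cells treated 48 h in medium with charcoal-treated FCS; vehicle controls. Quantitative RT-PCR: 95 °C 10 min, then 40 cycles of 95 °C 15 s and 60 °C 30 s. Expression normalized to RPLP0 by comparative C_T method. Measurements in triplicate.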

[5] = target: T1, Vitamin D3 receptor; assay: Binding affinity to VDR assessed as inhibition of fluorescent ligand by fluorescence polarization competition assay
[6] = tested on: MCF7; assay: Antiproliferative activity against human MCF7 cells at 10 '-7 M after 48 hrs by MTT assay relative to untreated-control; assay type: functional, cell-based
In short: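 MCF-7 cells seeded at 5 × 10⁴ per well, treated 24 h later for 48 h in medium with charcoal-treated FCS; vehicle controls. MTT (0.5 μg/μL) added for 1 h, medium removed, formazan dissolved in DMSO, absorbance read at 570 nm. Three individual experiments averaged; SD shown.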

[7] = tested on: SW480-ADH; assay: Induction of human SW480-ADH cell differentiation assessed as formation of compact epithelioid islands of highly adherent cells at 10 '-7 M after 48 hrs by phase-contrast microscopy; assay type: functional, cell-based; in short: as §1
[8] = tested on: Mus musculus; assay: Increase in serum Calcium levels in CD-1 mouse at 0.3 ug/kg, ip administered every other day for 3 weeks measured on day 21; assay type: functional
In short: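 Female CD-1 mice, 6–8 weeks, six per group. Dosed ip in sesame oil every other day for three weeks; vehicle controls. Serum calcium measured with a colorimetric calcium kit a day after the last dose (day 21). Shown as percentage of calcium increase over untreated mice, with the 1α,25-(OH)₂D₃ group set to 100%. SD reported.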

| Compound | Activity [1] | EC50 [2] [nM] | Activity [3] | Activity [4] | IC50 [5] [nM] | Activity [6] | Activity [7] | Activity [8] [%] |
| --- | --- | --- | --- | --- | --- | --- | --- | --- |
| C=C1/C(=C\C=C2/CC[C@@H](CCCCCCC(C)(C)O)[C@]3(C)[C@@H]([C@H](C)CCO)CC[C@@H]23)C[C@@H](O)C[C@@H]1O | inactive | 9.04 | Non-toxic | inactive | 27.3 | Active | Active | 18 |
| C=C1/C(=C\C=C2/CC[C@@H](CCCCCCC(C)(C)O)[C@]3(C)[C@@H]([C@H](C)CO)CC[C@@H]23)C[C@@H](O)C[C@@H]1O | inactive | 8.19 | Non-toxic | inactive | 20.9 | Active | Active | 0 |
| C=C1/C(=C\C=C2/CCC[C@]3(C)[C@@H]([C@H](C)CCCC(C)(C)O)CC[C@@H]23)C[C@@H](O)C[C@@H]1O [CALCITRIOL] | Active | – | Non-toxic | inactive | – | Active | Active | 100 |
| C=C1/C(=C\C=C2/CC[C@@H](CCCCCCC(C)(C)O)[C@]3(C)[C@@H]([C@H](C)CCCO)CC[C@@H]23)C[C@@H](O)C[C@@H]1O | inactive | 5.74 | Non-toxic | inactive | 15.7 | Active | Active | 1 |
